# Experimental data: ChEMBL document CHEMBL4219120, “Synthesis and SAR study of new hydroxy and chloro-substituted 2,4-diphenyl 5H-chromeno[4,3-b]pyridines as selective topoisomerase IIα-targeting anticancer agents” (Bioorg Med Chem, 2018)
# The source made the active and inactive calls. The calls are words filed in the database; no cut-off is given here.
# What was measured:
# [1] = target: DNA topoisomerase 2-alpha (Homo sapiens) (UniProt P11388); test: Inhibition of recombinant human topoisomerase 2alpha assessed as decrease in relaxation of supercoiled pBR322 DNA at 100 uM after 30 mins by agarose gel electrophoresis relative to control
# How it was run: (§1)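 Recombinant human topo IIα (1 unit) with 100 ng supercoiled pBR322 in 10 mM Tris-HCl pH 7.9, 50 mM NaCl, 50 mM KCl, 5 mM MgCl2, 1 mM EDTA, 1 mM ATP, 15 µg/mL BSA, 30 min at 37 °C. Quenched with 7 mM EDTA. 0.8% agarose/TAE gel, 50 V, 1 h; EtBr stain; UV densitometry. Compounds came from 20 mM DMSO stocks. 20 µM was tested only when inhibition at 100 µM exceeded 30%. Etoposide was the positive control.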
# [2] = target: DNA topoisomerase 2-alpha (Homo sapiens) (UniProt P11388); test: Inhibition of recombinant human topoisomerase 2alpha assessed as decrease in relaxation of supercoiled pBR322 DNA at 20 uM after 30 mins by agarose gel electrophoresis relative to control; how it was run: as §1
# [3] = target: T1, DNA topoisomerase 1 (Homo sapiens) (UniProt P11387); test: Inhibition of recombinant human topoisomerase 1 assessed as decrease in relaxation of supercoiled pBR322 DNA at 100 uM after 30 mins by agarose gel electrophoresis relative to control
# T1 sequence (whole entry): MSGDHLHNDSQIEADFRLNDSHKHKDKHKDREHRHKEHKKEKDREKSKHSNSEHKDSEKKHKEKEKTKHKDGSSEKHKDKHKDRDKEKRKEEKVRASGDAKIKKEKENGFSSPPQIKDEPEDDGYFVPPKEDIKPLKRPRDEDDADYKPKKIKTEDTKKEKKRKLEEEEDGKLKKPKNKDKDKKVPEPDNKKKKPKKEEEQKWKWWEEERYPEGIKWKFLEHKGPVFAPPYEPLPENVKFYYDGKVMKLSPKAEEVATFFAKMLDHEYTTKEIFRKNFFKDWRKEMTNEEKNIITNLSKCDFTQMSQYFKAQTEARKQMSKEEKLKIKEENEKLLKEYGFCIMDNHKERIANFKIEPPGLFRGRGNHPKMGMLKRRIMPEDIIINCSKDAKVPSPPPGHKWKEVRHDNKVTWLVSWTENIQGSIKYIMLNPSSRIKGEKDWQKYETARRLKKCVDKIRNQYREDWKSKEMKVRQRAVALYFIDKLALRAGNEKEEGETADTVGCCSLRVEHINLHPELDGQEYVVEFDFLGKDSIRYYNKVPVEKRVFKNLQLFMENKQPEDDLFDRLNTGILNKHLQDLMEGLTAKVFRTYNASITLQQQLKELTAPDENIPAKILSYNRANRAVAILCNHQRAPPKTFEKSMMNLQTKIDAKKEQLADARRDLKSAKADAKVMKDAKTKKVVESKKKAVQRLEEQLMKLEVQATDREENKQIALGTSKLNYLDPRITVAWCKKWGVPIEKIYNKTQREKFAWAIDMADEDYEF
# How it was run: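 Supercoiled pBR322 (100 ng) with 1 unit recombinant human topo I in 10 mM Tris-HCl pH 7.9, 150 mM NaCl, 0.1% BSA, 0.1 mM spermidine, 5% glycerol, 30 min at 37 °C. Stopped with SDS/dye stop solution. Run on 0.8% agarose in TAE, 50 V, 1 h; EtBr-stained; bands quantitated under UV. Compounds came from 20 mM DMSO stocks. 20 µM was tested only when inhibition at 100 µM exceeded 30%. Camptothecin was the positive control.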
# [4] = test system: HCT-15; test: Antiproliferative activity against human HCT15 cells after 72 hrs by CCK-8 assay; assay type: functional, cell-based; settings: HCT-15, 72 h
# How it was run: (§2)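 Cells seeded at 2-4 x 10^4 per well and grown overnight in medium with 10% FBS (37 °C, 5% CO2). After 4 h FBS starvation, medium was replaced with medium containing graded compound concentrations for 72 h. CCK-8 was added for 4 h more, then absorbance read at 450 nm. IC50 came from a four-parameter logistic fit. Mean ± S.D. of three experiments, each in triplicate.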
# [5] = test system: T47D; test: Antiproliferative activity against human T47D cells after 72 hrs by CCK-8 assay; assay type: functional, cell-based; how it was run: as §2
# [6] = test system: HeLa; test: Antiproliferative activity against human HeLa cells after 72 hrs by CCK-8 assay; assay type: functional, cell-based; how it was run: as §2
# [7] = test system: HeLa; test: Potency index, ratio of etoposide IC50 to compound IC50 for human HeLa cells; assay type: functional
# [8] = test system: HeLa; test: Potency index, ratio of adriamycin IC50 to compound IC50 for human HeLa cells; assay type: functional
# [9] = target: DNA topoisomerase 2-alpha (Homo sapiens) (UniProt P11388); test: Potency index, ratio of compound effect for recombinant human topoisomerase 2alpha to etoposide effect for recombinant human topoisomerase 2alpha at 20 uM
# [10] = target: DNA topoisomerase 2-alpha (Homo sapiens) (UniProt P11388); test: Inhibition of recombinant human topoisomerase 2alpha assessed as decrease in relaxation of supercoiled pBR322 DNA at 100 uM after 30 mins by agarose gel electrophoresis relative to etoposide
# [11] = target: DNA topoisomerase 2-alpha (Homo sapiens) (UniProt P11388); test: Inhibition of recombinant human topoisomerase 2alpha assessed as decrease in relaxation of supercoiled pBR322 DNA at 20 uM after 30 mins by agarose gel electrophoresis relative to etoposide
# [12] = target: T1, DNA topoisomerase 1 (Homo sapiens); test: Inhibition of recombinant human topoisomerase 1 assessed as decrease in relaxation of supercoiled pBR322 DNA at 100 uM after 30 mins by agarose gel electrophoresis relative to camptothecin
# DNA topoisomerase 2-alpha (Homo sapiens), sequence (P11388 whole entry): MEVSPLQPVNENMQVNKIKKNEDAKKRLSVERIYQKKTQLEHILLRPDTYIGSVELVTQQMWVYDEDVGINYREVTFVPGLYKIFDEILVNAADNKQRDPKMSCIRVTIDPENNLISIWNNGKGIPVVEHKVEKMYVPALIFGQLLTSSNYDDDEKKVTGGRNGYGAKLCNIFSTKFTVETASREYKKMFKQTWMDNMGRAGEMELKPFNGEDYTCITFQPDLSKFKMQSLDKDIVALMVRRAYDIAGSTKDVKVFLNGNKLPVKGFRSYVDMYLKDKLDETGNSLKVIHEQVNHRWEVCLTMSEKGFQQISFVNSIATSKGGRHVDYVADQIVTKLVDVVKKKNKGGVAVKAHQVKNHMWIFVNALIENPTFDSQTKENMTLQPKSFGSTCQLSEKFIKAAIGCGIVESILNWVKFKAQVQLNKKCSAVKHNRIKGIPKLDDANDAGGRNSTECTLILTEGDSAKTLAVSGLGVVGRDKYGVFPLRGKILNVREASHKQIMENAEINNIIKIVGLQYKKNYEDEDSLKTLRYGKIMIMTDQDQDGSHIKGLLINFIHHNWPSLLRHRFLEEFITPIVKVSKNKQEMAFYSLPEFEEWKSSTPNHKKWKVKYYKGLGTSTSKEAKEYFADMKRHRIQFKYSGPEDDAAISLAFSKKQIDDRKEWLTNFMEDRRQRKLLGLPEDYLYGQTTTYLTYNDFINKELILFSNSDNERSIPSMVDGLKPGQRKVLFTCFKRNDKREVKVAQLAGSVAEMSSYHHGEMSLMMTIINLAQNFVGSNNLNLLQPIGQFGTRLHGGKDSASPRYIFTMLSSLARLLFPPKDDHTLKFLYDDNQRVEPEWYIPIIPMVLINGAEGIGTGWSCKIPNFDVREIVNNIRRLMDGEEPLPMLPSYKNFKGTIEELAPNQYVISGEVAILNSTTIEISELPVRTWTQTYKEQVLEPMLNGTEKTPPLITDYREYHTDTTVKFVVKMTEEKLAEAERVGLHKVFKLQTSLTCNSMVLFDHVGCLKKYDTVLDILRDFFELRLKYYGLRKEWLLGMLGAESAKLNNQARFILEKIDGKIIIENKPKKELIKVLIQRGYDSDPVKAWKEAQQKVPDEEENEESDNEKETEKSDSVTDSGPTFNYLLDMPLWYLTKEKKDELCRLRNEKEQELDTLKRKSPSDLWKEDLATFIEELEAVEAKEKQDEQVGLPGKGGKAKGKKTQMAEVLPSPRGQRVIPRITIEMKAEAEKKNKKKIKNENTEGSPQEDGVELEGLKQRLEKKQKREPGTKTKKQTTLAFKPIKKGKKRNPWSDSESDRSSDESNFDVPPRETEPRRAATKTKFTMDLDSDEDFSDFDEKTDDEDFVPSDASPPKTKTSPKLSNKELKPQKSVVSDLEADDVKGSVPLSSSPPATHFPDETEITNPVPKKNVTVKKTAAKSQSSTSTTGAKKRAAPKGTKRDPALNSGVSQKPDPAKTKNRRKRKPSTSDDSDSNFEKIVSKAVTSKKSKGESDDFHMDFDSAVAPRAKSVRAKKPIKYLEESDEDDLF
inhibition [1],inhibition [2],inhibition [3],IC50 [4],IC50 [5],IC50 [6],fold change (FC) [10],fold change (FC) [11],fold change (FC) [12],SMILES,Ratio IC50 [7],Ratio IC50 [8],Ratio [9]
79.5%,12.1%,22.8%,3.41 µM,1.27 µM,0.66 µM,,,,Oc1ccc(-c2cc(-c3cccc(Cl)c3)c3c(n2)-c2ccccc2OC3)cc1,15.2,2.6,
82.7%,74.5%,inactive,1.74 µM,0.75 µM,2.11 µM,1.24,2.1,inactive,Oc1ccc(-c2cc(-c3ccccc3Cl)nc3c2COc2ccccc2-3)cc1,,,2
